Screens deposited in PubChem by several laboratories.
HUVEC prolif 384 = inhibitors of HUVEC proliferation, primary screen, cell-based, 384-well; CellTiter-Glo luminescence, 72 h; hits give low values; viability, % at 10 µM (by protocol); 86,000 compounds, 1.1% hits; AID 648, 2007;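 active = viability at or below 30%; inactive = viability above 30%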;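 also: 100% = median luminescence of DMSO-only cell control wells on each plate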
Ecoli tolC = growth inhibitors of E. coli tolC mutant, primary screen, strain BW25113 ΔtolC::kan, 384-well; OD615; growth inhibition, % at 10 µM (by protocol); 65,000 compounds, 2.2% hits; AID 573, 2007;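 active = growth inhibition at or above a cutoff equal to the mean over every tested compound plus 3 SD, cut at about 60% in these data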;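 also: growth measured after 20 h incubation at 37 °C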
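Signal: optical density read at 615 nm; Assay system: E. coli ΔtolC::kan strain BW25113; Times: 20 h incubation with compound, 37 °C; Dosing: 10 µM final, single dose.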
E coli WT exp = growth inhibitors of wild-type E. coli, primary screen, strain BW25113, expanded library, OD600; AID 710, 2007; growth inhibition, % at 100 µM; OD600 absorbance; 98,000 compounds, 0.15% hits;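 active = growth inhibition above about 50% at one test dose, limit read from the data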;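 also: growth measured after 20 h incubation at 37 °C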
H69AR inhibit = proliferation blockers of H69AR lung cancer cells, primary screen, cell-based, human, 86K library; H69AR lung tumor viability, ATP luminescence, 72 h; hits give low values; 85,000 compounds, 6% hits; viability, % at 10 µM;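 active = viability at or below 40%; inactive = viability above 40%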;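 also: multidrug resistant small cell line overexpressing MRP-1 efflux transporter; 100% = mean luminescence of untreated control wells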
Jurkat tox 60K = cytotoxicity toward Jurkat T cells, primary screen, cytotoxicity control, cell-based, Jurkat E6.1, 60K MLSMR library; Jurkat E6.1 viability, ATP luminescence, 48 h; inhibition, % at 4 µM; 56,000 compounds, 1.2% hits; AID 463, 2006;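 active = inhibition above the mean inhibition of all tested compounds plus 3 SD, cut at about 28% in these data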
Fibroblast inh = antiproliferative effect on LL 47 fibroblasts – human, LL 47 cells, CellTiter-Glo luminescence, primary screen | AID 719, 2007 | viability, % at 10 µM | 85,000 compounds, 1.1% hits | LL 47 human lung fibroblast viability, ATP luminescence; hits give low values;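 active = viability at or below 50% in the single dose screen; inactive = viability above 50%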;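 also: compound exposure lasted 72 h before the ATP readout; 100% = median luminescence of untreated cell-only wells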
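Test system: LL 47 human lung fibroblasts / Incubation: 72 h compound exposure at 37 °C after overnight plating / Technique: luminescent ATP detection, CellTiter-Glo / Compound dosing: 0.1% DMSO in all compound wells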
Active calls of the source: *. Compounds with a hit are over-represented: about 6.4% of the library has one in this group of screens.

What do the screens show for `CCOC(=O)c1c(NC(=O)Nc2ccc(Cl)cc2)sc(C)c1C`?
HUVEC prolif 384: 90; E coli WT exp: -9; H69AR inhibit: 97; Fibroblast inh: 104

How did COc1ccc2nc(N3CCCC(C(=O)NCCCN4CCN(C)CC4)C3)sc2c1 (centres undefined) do in these assays?
Ecoli tolC: -22; E coli WT exp: -2

What do the screens show for `O=C(Nc1cccn(Cc2ccccc2)c1=O)NC1CCCCC1`?
HUVEC prolif 384: 110; E coli WT exp: -4; H69AR inhibit: 100; Fibroblast inh: 105

What do the screens show for `CCOc1ccccc1NC(=O)c1cc(Cl)ccc1NC(=O)c1ccco1`?
HUVEC prolif 384: 50; Ecoli tolC: -8; E coli WT exp: -9; H69AR inhibit: 29*; Jurkat tox 60K: -1; Fibroblast inh: 93

How did C=CCn1c(N)c(C(=O)OC(C)(C)C)c2nc3ccccc3nc21 do in these assays?
HUVEC prolif 384: 93; Ecoli tolC: 5; E coli WT exp: 2; H69AR inhibit: 30*; Fibroblast inh: 95

What do the screens show for `Cc1cccc(N2CCN(C(=O)Cc3c(C(=O)O)[nH]c4ccc(Cl)cc34)CC2)c1C`?
Ecoli tolC: 87*; E coli WT exp: 0; Jurkat tox 60K: 6

How did Cc1nn(CC(=O)Nc2ccc3c(c2)oc2ccccc23)c(=O)c2ccccc12 do in these assays?
HUVEC prolif 384: 39; Ecoli tolC: -10; E coli WT exp: -4; H69AR inhibit: 3.3*; Jurkat tox 60K: 4; Fibroblast inh: 105

Results for Cc1nc2ccc(-c3nc4ccccc4o3)cc2[nH]1 ?
HUVEC prolif 384: 103; E coli WT exp: -7; H69AR inhibit: 76; Fibroblast inh: 103

What do the screens show for `c1ccc(-c2nc(NCCCn3ccnc3)c3oc4ccccc4c3n2)cc1`?
HUVEC prolif 384: 54; E coli WT exp: 4; H69AR inhibit: 18*; Fibroblast inh: 88

What do the screens show for `C[C@]12CC[C@@H]3c4ccc(O)cc4CC[C@H]3[C@@H]1CC[C@@H]2O`?
HUVEC prolif 384: 35; H69AR inhibit: 27*; Fibroblast inh: 88

How did COc1ccc(C(c2sc3nc(C)nn3c2O)N2CCc3ccccc3C2)cc1 (centres undefined) do in these assays?
HUVEC prolif 384: 113; Ecoli tolC: 10; E coli WT exp: -2; H69AR inhibit: 96; Jurkat tox 60K: 3; Fibroblast inh: 94

What do the screens show for `O=C(CSc1ncnc2sc3c(c12)CCCC3)c1ccco1`?
HUVEC prolif 384: 92; Ecoli tolC: 41; E coli WT exp: -7; H69AR inhibit: 91; Jurkat tox 60K: 1; Fibroblast inh: 102

What do the screens show for `Cc1nn(-c2ccccc2)c(Cl)c1C(=O)Nc1nnc(C2CCCC2)s1`?
HUVEC prolif 384: 85; Ecoli tolC: 100*; E coli WT exp: -22; H69AR inhibit: 93; Jurkat tox 60K: 3; Fibroblast inh: 101

Results for CCN(CC)S(=O)(=O)c1ccc(C)c(C)c1 ?
HUVEC prolif 384: 90; E coli WT exp: 6; H69AR inhibit: 82; Fibroblast inh: 100

Results for CC(=O)Nc1nc(C)c(-c2csc(Nc3cccc([N+](=O)[O-])c3)n2)s1 ?
E coli WT exp: -1

How did Cc1noc(C)c1CSc1nc2ccccc2nc1NS(=O)(=O)c1ccc(Cl)cc1 do in these assays?
HUVEC prolif 384: 66; Ecoli tolC: 49; E coli WT exp: -6; H69AR inhibit: 57; Jurkat tox 60K: 76*; Fibroblast inh: 99

How did Cn1c2c(c(=O)n(C)c1=O)C1c3cc(Cl)ccc3OCC1CO2 (centres undefined) do in these assays?
HUVEC prolif 384: 92; E coli WT exp: -16; H69AR inhibit: 98; Fibroblast inh: 104

Results for CCS(=O)(=O)CCSc1nc2ccccc2s1 ?
HUVEC prolif 384: 87; Ecoli tolC: -10; E coli WT exp: 7; H69AR inhibit: 93; Jurkat tox 60K: 1; Fibroblast inh: 98

Results for Cc1cccc(C)c1NC1=NC(=S)N(c2ccccc2)C12CCOC(C)(C)C2 (centres undefined) ?
HUVEC prolif 384: 90; E coli WT exp: -10; H69AR inhibit: 34*; Fibroblast inh: 87

Results for CC(c1ccccc1)C1C(C#N)=C(N)OC2=C1C(=O)CC(C)(C)C2 (centres undefined) ?
HUVEC prolif 384: 93; Ecoli tolC: 7; E coli WT exp: 9; H69AR inhibit: 42; Jurkat tox 60K: 5; Fibroblast inh: 108

Results for COCCn1cc(C(=O)N2CCN(C)CC2)c2c3ccccc3n(C)c2c1=O ?
HUVEC prolif 384: 97; Ecoli tolC: -9; E coli WT exp: -1; H69AR inhibit: 74; Jurkat tox 60K: 4; Fibroblast inh: 100

Results for COC(=O)[C@@H](N)Cc1ccc(O)cc1 ?
HUVEC prolif 384: 103; Ecoli tolC: 22; H69AR inhibit: 93; Fibroblast inh: 97

What do the screens show for `Cc1cc(C)c(O)c(-c2cc(C(=O)Nc3ccc(S(=O)(=O)N4CCOCC4)cc3)[nH]n2)c1`?
HUVEC prolif 384: 36; Ecoli tolC: 91*; E coli WT exp: -10; H69AR inhibit: 9.2*; Jurkat tox 60K: 22; Fibroblast inh: 41*

What do the screens show for `Cc1ccc(C2CC(c3cccc(Br)c3)Nc3nnnn32)cc1` (centres undefined)?
HUVEC prolif 384: 92; Ecoli tolC: 67*; E coli WT exp: -9; H69AR inhibit: 83; Jurkat tox 60K: -6; Fibroblast inh: 100

How did O=C(COc1ccc(Cl)cc1)Nc1nnc(-c2ccc3c(c2)CCCC3)o1 do in these assays?
HUVEC prolif 384: 101; Ecoli tolC: 100*; E coli WT exp: -8; H69AR inhibit: 84; Jurkat tox 60K: -13; Fibroblast inh: 99

What do the screens show for `O=C1C=C(Nc2ccccc2O)c2ccccc2C1=O`?
HUVEC prolif 384: 4.7*; E coli WT exp: 39; H69AR inhibit: 7.9*; Fibroblast inh: 13*

What do the screens show for `CC1CCCCC1NS(=O)(=O)c1ccc(S(=O)(=O)NCc2ccncc2)cc1` (centres undefined)?
HUVEC prolif 384: 55; Ecoli tolC: -6; E coli WT exp: 5; H69AR inhibit: 91; Jurkat tox 60K: 92*; Fibroblast inh: 91

Results for O=C1CCN(S(=O)(=O)c2ccccc2)N1 ?
E coli WT exp: -1

How did CC(C)CNC(=O)c1cccc(NC(=O)c2ccc(NC(=O)c3ccco3)cc2)c1 do in these assays?
HUVEC prolif 384: 75; Ecoli tolC: -18; E coli WT exp: -2; H69AR inhibit: 28*; Jurkat tox 60K: 1; Fibroblast inh: 82

What do the screens show for `CCC(=O)Nc1cc(-c2nn(C)c(=O)c3ccccc23)ccc1OC`?
Ecoli tolC: 1; E coli WT exp: 3; Jurkat tox 60K: 0
